ERAP1 inh: human ERAP1 aminopeptidase inhibitors, primary screen, biochemical, single point, plate reader; recombinant ERAP1, Leu-AMC fluorescence, 60 min; AID 652197, 2013; inhibition, % at 10.7 µM; Endoplasmic reticulum aminopeptidase 1 (Homo sapiens), Q9NZ08; hit rate 0.15% among 340,000;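 active = mean replicate inhibition of at least 30%, or all replicates individually reaching that 30% level; inactive = mean below 30% and not every replicate reaching it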;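 note: 0% = neutral control wells and 100% = L-leucinethiol positive control wells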
Target sequence (Q9NZ08 whole entry, looked up): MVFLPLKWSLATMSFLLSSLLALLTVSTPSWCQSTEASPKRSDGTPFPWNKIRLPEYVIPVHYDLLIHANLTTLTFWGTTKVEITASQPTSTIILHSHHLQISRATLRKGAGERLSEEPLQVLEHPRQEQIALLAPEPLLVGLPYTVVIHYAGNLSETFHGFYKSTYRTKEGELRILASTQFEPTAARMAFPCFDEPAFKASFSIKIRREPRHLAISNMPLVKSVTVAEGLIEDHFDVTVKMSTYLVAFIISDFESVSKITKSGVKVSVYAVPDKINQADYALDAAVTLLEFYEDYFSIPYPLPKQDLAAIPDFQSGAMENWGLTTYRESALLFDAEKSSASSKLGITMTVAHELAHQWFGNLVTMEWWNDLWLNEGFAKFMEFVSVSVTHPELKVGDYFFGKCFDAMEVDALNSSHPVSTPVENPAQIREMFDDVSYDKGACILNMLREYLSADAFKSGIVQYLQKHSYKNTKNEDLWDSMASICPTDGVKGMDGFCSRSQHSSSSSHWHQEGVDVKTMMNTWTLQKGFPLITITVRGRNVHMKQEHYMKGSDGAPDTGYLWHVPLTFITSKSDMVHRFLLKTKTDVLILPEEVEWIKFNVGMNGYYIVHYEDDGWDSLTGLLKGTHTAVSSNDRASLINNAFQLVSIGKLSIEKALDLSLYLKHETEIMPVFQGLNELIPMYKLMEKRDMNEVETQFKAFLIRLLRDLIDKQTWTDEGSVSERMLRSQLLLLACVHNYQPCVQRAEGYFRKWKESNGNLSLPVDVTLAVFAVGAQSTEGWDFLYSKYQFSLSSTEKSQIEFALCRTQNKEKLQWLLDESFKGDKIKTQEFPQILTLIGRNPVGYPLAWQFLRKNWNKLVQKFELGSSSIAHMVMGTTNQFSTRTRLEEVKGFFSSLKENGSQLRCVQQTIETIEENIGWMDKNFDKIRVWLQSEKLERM
rRNA inh HTS: reduced GFP signal of wild-type E. coli, primary screen, bacterial rRNA inhibitor project, GFP/RFP fluorescence, OD600, single point | E. coli WT GFP vs humanized-ribosome RFP mutants, 24 h; stronger effect = lower value; DMSO median 0, no signal -100 | GFP signal change (wild-type ribosome), % (concentration not given with the values) | hit rate 1.6% among 350,000 | AID 720706, 2013;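 active = significant combined selectivity score with lowered wild-type GFP, culture density cut under 30%, mutant RFP and density less affected; inactive = any of these conditions unmet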
MLL AF4-AF9 inh: inhibitors of AF4 peptide binding to AF9, primary screen, biochemical, AlphaScreen, biotin-AF4 peptide, FLAG-AF9, single point; AID 651704, 2012; Protein AF-9 (Homo sapiens), P42568; inhibition, % at 10 µM; hit rate 0.47% among 350,000;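 active = every replicate reaching a set inhibition limit, whatever the replicate mean, cut at about 25% in these data; inconclusive = mean inhibition reaches that limit but some replicates miss it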;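 note: 0% = plate neutral control median and 100% = total signal loss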
SIRT5 block: SIRT5 desuccinylase inhibitors, primary screen, biochemical, fluorescence imaging, single point, set 5; NAD-dependent protein deacylase sirtuin-5, mitochondrial (Homo sapiens), Q9NXA8; Purified SirT5, succinyl-peptide AMC, trypsin-coupled fluorescence; inhibition, % at 15 µM; hit rate 1.1% among 330,000; AID 652115, 2013; in the data active = inhibition above about 15%; inconclusive = no clear call, values can overlap the other calls
S100A4 MyoIIA: inhibitors of S100A4-myosin IIA peptide binding, primary screen, biochemical, fluorescence polarization, TAMRA-MyoIIA peptide. Protein S100-A4 (Homo sapiens), P26447. inhibition, % at 10.7 µM. hit rate 0.14% among 360,000. AID 652163, 2013;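 active = mean inhibition of at least 70% across replicates, with every replicate also reaching that level; inconclusive = mean inhibition reaches 70% but some replicates fall short; inactive = mean inhibition below 70%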
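Material: S100A4 monomer protein / Buffer or medium: 50 mM HEPES pH 7.2, 10 mM CaCl2, 100 mM KCl / Times: 5 min incubation before reading / Benchmarks: neutral control DMSO, positive control TFP / Reagent: labelled myosin peptide probe, 5 nM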
E-selectin induc: E-selectin induction in HUVECs, primary screen, imaging, HUVEC, immunofluorescence imaging, single point; P16581; normalized: neutral wells 0, TNF-alpha wells 100; activation, % at 7.58 µM; hit rate 0.37% among 260,000;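 active = mean E-selectin-positive cell signal at least 10% of the positive control, reached in at least 60% of replicates, without over 20% cell loss; inconclusive = no rule given, readout overlaps actives, possibly toxicity-flagged; inactive = the rest, including those meeting only one limit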
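material = human umbilical vein endothelial cells (HUVEC), E-selectin induction | quantity = 3,000 cells/well | medium = EGM-2 growth medium on 0.1% gelatin-coated wells | technique = immunofluorescence imaging | read-out basis = % PE-positive cells | control set = TNF-alpha positive control, DMSO neutral control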
An asterisk follows results filed as active; ? = inconclusive; / = not tested or not shown. Hits are enriched below; roughly 3.4% of the tested compounds scored in any of these assays.

SMILES	ERAP1 inh	rRNA inh HTS	MLL AF4-AF9 inh	SIRT5 block	S100A4 MyoIIA	E-selectin induc
COc1ccc(S(=O)(=O)NCC2CCCN(Cc3cccnc3)C2)cc1 (centres undefined)	-1	17	4	-2	-9	3
COc1ccc(-n2c(O)c(/C=C3\C=Nc4ccccc43)c(=O)[nH]c2=O)cc1	0	-27	4	39*	9	0
C[C@H]1CN([C@@H](C)CO)C(=O)c2cc(NC(=O)CCC(F)(F)F)ccc2O[C@@H]1CN(C)S(=O)(=O)c1cn(C)cn1	-1	4	-6	4	98*	2
COc1ccc(CN(C)C[C@H]2OCCCC[C@H](C)Oc3ccc(NC(=O)Nc4ccc5c(c4)OCO5)cc3C(=O)N([C@@H](C)CO)C[C@@H]2C)cc1	-3	-2	22	0	29	0
Cc1ccc(S(=O)(=O)Nc2ccc3c(c2)C(=O)N([C@@H](C)CO)C[C@H](C)[C@@H](CN(C)C(=O)Nc2ccccc2)OCCCC[C@H](C)O3)cc1	2	0	1	17*	-13	0
Cc1ccc(S(=O)(=O)N2C[C@H]3[C@H]4C(=O)N(c5ccccc5)C(=O)[C@H]4C[C@H](OC(=O)NCc4ccccc4)[C@@]3(O)C2)cc1	-3	0	-2	22*	-2	0
C[C@@H]1CN([C@@H](C)CO)C(=O)c2cccc(N(C)C)c2O[C@@H]1CN(C)C(=O)Nc1cccc2ccccc12	4	2	2	7	81*	1
CC(C)NC(=O)N1[C@@H](CO)[C@@H](c2ccccc2)C12CN(C(=O)Cc1ccccc1)C2	-7	3	-22	3	7	0
COC(=O)C[C@@H]1CC[C@@H]2[C@H](COc3ccc(NC(=O)Nc4cccc(Cl)c4)cc3C(=O)N2C)O1	3	-3	1	4	0	0
O=C(CN1C(=O)/C(=C\c2ccco2)SC1=S)Nc1ccc(O)cc1C(=O)O	14	6	1	49*	-42	0
Cc1ccc(-c2nc3cnccn3c2Nc2ccc3c(c2)OCO3)o1	12	-17*	13	1	5	0
Cc1cc(C)c2nc(NNC(=O)c3ccc(S(=O)(=O)N4CCCCC4)cc3)sc2c1	0	-12*	12	2	-3	/
C[C@@H]1CN([C@@H](C)CO)C(=O)c2cc(NC(=O)NC3CCCCC3)ccc2O[C@H]1CN(C)C	1	6	-2	3	6	/
COc1ccc(CN(C)C[C@@H]2Oc3ccc(NC(=O)Cc4ccccc4)cc3CC(=O)N([C@@H](C)CO)C[C@H]2C)cc1	-3	2	-1	3	84*	0
C[C@H]1CN([C@@H](C)CO)C(=O)c2cc(NC(=O)Cc3cn(C)c4ccccc34)ccc2O[C@H]1CN(C)Cc1ccc(C(=O)Nc2ccccc2N)cc1	-2	-6	-3	20*	-6	1
Cc1ccccc1-c1ccc([C@H]2[C@H]3CN(CC4CCOCC4)CCCCN3[C@H]2CO)cc1	1	-2	11	-4	-9	0
O=C(C1CCC1)N1[C@@H](CO)[C@@H](c2ccccc2)C12CN(Cc1ccccc1)C2	-13	-1	0	-1	5	0
CN(C[C@H]1[C@H](c2ccccc2)[C@@H](CO)N1C(=O)c1ccccc1)C(=O)C1CCC1	/	-3	-2	0	9	0
CCCc1cc(C(=O)Nc2cc(OC)ccc2OC)cs1	0	-32*	-1	-1	1	0
COc1ccc(-c2cnc3c(c2)C(=O)N([C@H](C)CO)C[C@H](C)[C@H](CN(C)S(C)(=O)=O)O3)cc1	-5	2	-4	-1	11	0
Cc1ccc(C23CC4CC(CC(C(N)=O)(C4)C2)C3)cc1	-3	-23*	4	-2	-5	/
O=C(NC(=S)N1CCCc2ccccc21)c1ccco1	1	-3	-1	22*	3	-1
COc1ccc(CN(C)C[C@@H]2Oc3ccc(NC(=O)Cc4ccccc4)cc3CC(=O)N([C@H](C)CO)C[C@@H]2C)cc1	5	-4	-7	1	-5	0
C/C=C(/C)C(=O)O[C@@H]1c2c(ccc3ccc(=O)oc23)OC(C)(C)[C@@H]1OC(=O)/C(C)=C\C	-2	-5	0	31*	-1	0
COc1cccc(-c2ccc3c(c2)[C@@H]2[C@@H](CCN2C(=O)c2ccccc2F)[C@H](CO)N3C)c1	0	-9	4	20*	1	0
SMILES	ERAP1 inh	rRNA inh HTS	MLL AF4-AF9 inh	SIRT5 block	S100A4 MyoIIA	E-selectin induc
O=C(C[C@@H]1CC[C@@H]2[C@H](COC[C@H](O)CN2CCc2ccccc2)O1)N1CCC(Cc2ccccc2)CC1	0	-54	-20	5	-5	0
CCCCCc1c(-c2ccccc2F)ncn1CCc1ccccc1OC	3	-27	3	/	-4	0
C[C@@H](NC(=O)C[C@H]1CC[C@@H]2[C@H](COC[C@@H](O)CN2C(=O)Nc2cccc(F)c2)O1)c1ccccc1	1	-7	-1	-4	8	0
c1ccc(Cn2c[n+](Cc3ccccc3)cn2)cc1	/	21	2	/	-2	43*
COc1ccc(-c2nc(CCl)cs2)cc1	0	7	-10	-1	5	/
CN(C)C(=O)C[C@H]1CC[C@H]2[C@@H](COC[C@@H](O)CN2C(=O)c2ccncc2)O1	0	7	-1	-1	1	0
O=C(c1ccc(F)cc1)N1CC(=O)N2[C@@H](CO)[C@H](c3ccc(C#CCC4CCCC4)cc3)[C@@H]2C1	/	-7	2	16*	/	0
CSCCC(NS(=O)(=O)c1ccc2c(c1)Cc1cc(S(=O)(=O)NC(CCSC)C(=O)O)ccc1-2)C(=O)O (centres undefined)	-4	-2	-4	6	8	1
CN(C)c1ccc(C=c2c3ccccc3n3c2cc(-c2ccc(Cl)cc2)[n+]3C)cc1	-4	-40	58*	-1	9	122*
CCn1nc(C)cc1C(=O)N1CCCC(C(=O)c2ccc(Oc3ccccc3)cc2)C1 (centres undefined)	2	-18	0	-2	1	/
C[C@H](CO)N1C[C@H](C)[C@@H](CN(C)S(=O)(=O)c2ccc(Cl)cc2)Oc2ccc(NC(=O)CCCN(C)C)cc2C1=O	0	6	-1	-4	2	1
O=C(O)c1ccc(Nc2nc(-c3ccc([N+](=O)[O-])cc3)nc3ccccc23)cc1	-2	-21*	2	24*	-1	1
CN1c2ccc(C3=CCCCC3)cc2[C@@H]2[C@@H](CCN2C(=O)C2CC2)[C@@H]1CO	-5	-13	?	1	2	0
CCCC(=O)Nc1ccc2c(c1)OC[C@H](C)N(Cc1cncnc1)C[C@@H](C)[C@H](OC)CN(C)C2=O	-1	-4	-2	2	4	0

Screens as filed in PubChem BioAssay.
